≈ marks a conversion by molar mass, not a printed value. Calls of active or inactive are those of the source. The calls are words filed in the database; no cut-off is given here.
Legend:
Staphylococcus aureus [1] = assay: Antimicrobial activity against methicillin-resistant Staphylococcus aureus strain 1 TB3G after 24 hrs by microdilution method; type: functional
Summary of the method: (§1)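 Growth was judged by turbidity. The MIC was taken as the lowest concentration giving the lowest growth.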

Staphylococcus aureus [2] = assay: Antimicrobial activity against methicillin-resistant Staphylococcus aureus strain 4 TB5G after 24 hrs by microdilution method; type: functional; summary of the method: as §1
Staphylococcus aureus [3] = assay: Antimicrobial activity against methicillin-resistant Staphylococcus aureus strain 2 TB4G after 24 hrs by microdilution method; type: functional; summary of the method: as §1
Listeria monocytogenes [4] = assay: Antimicrobial activity against Listeria monocytogenes at 100 ug/disc after 24 hrs by disc diffusion method; type: functional; conditions: read-out: DIZ
[5] = system: Staphylococcus epidermidis; assay: Antimicrobial activity against Staphylococcus epidermidis after 24 hrs by microdilution method; type: functional
Summary of the method: (§2)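 Growth was judged by turbidity, and the MIC was taken as the minimum concentration giving the lowest growth. Amikacin served as reference.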

[6] = system: Staphylococcus epidermidis; assay: Antimicrobial activity against Staphylococcus epidermidis at 100 ug/disc after 24 hrs by disc diffusion method; type: functional; conditions: read-out: DIZ
Staphylococcus aureus [7] = assay: Antimicrobial activity against methicillin-resistant Staphylococcus aureus strain 4 TB5G at 100 ug/disc after 24 hrs by disc diffusion method; type: functional, organism-based
Escherichia coli [8] = assay: Antimicrobial activity against Escherichia coli after 24 hrs by microdilution method; type: functional; summary of the method: as §2
Salmonella typhimurium [9] = assay: Antimicrobial activity against Salmonella Typhimurium at 100 ug/disc after 24 hrs by disc diffusion method; type: functional, Salmonella enterica subsp. enterica serovar Typhimurium; conditions: Salmonella enterica, read-out: DIZ
Klebsiella pneumoniae [10] = assay: Antimicrobial activity against Klebsiella pneumoniae after 24 hrs by microdilution method; type: functional; summary of the method: as §2
Staphylococcus aureus [11] = assay: Antimicrobial activity against Staphylococcus aureus at 100 ug/disc after 24 hrs by disc diffusion method; type: functional; conditions: read-out: DIZ
Staphylococcus aureus [12] = assay: Antimicrobial activity against methicillin-resistant Staphylococcus aureus strain 2 TB4G at 100 ug/disc after 24 hrs by disc diffusion method; type: functional; conditions: read-out: DIZ
Klebsiella pneumoniae [13] = assay: Antimicrobial activity against Klebsiella pneumoniae at 100 ug/disc after 24 hrs by disc diffusion method; type: functional; conditions: read-out: DIZ
Bacillus subtilis [14] = assay: Antimicrobial activity against Bacillus subtilis after 24 hrs by microdilution method; type: functional; summary of the method: as §2
Staphylococcus aureus [15] = assay: Antimicrobial activity against methicillin-resistant Staphylococcus aureus strain 1 TB3G at 100 ug/disc after 24 hrs by disc diffusion method; type: functional; conditions: read-out: DIZ
Escherichia coli [16] = assay: Antimicrobial activity against Escherichia coli at 100 ug/disc after 24 hrs by disc diffusion method; type: functional; conditions: read-out: DIZ
Salmonella typhimurium [17] = assay: Antimicrobial activity against Salmonella Typhimurium after 24 hrs by microdilution method; type: functional, Salmonella enterica subsp. enterica serovar Typhimurium; conditions: Salmonella enterica; summary of the method: as §2
Bacillus subtilis [18] = assay: Antimicrobial activity against Bacillus subtilis at 100 ug/disc after 24 hrs by disc diffusion method; type: functional; conditions: read-out: DIZ
Staphylococcus aureus [19] = assay: Antimicrobial activity against Staphylococcus aureus after 24 hrs by microdilution method; type: functional; summary of the method: as §2
Listeria monocytogenes [20] = assay: Antimicrobial activity against Listeria monocytogenes after 24 hrs by microdilution method; type: functional; summary of the method: as §2
[21] = system: Staphylococcus epidermidis; assay: Antimicrobial activity against Staphylococcus epidermidis at 1000 ug/disc after 24 hrs by disc diffusion method; type: functional; conditions: read-out: DIZ
[22] = Inhibition of human elastase
Salmonella typhimurium [23] = assay: Antimicrobial activity against Salmonella Typhimurium at 1000 ug/disc after 24 hrs by disc diffusion method; type: functional, Salmonella enterica subsp. enterica serovar Typhimurium; conditions: Salmonella enterica, read-out: DIZ
Bacillus subtilis [24] = assay: Antimicrobial activity against Bacillus subtilis at 500 ug/disc after 24 hrs by disc diffusion method; type: functional; conditions: read-out: DIZ
Staphylococcus aureus [25] = assay: Antimicrobial activity against Staphylococcus aureus at 500 ug/disc after 24 hrs by disc diffusion method; type: functional; conditions: read-out: DIZ
Summary of the method: (§3)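 Disc diffusion on 2.4% Mueller-Hinton agar inoculated with the strain. Paper discs 6 mm across were loaded with test compound and placed on the agar. Plates were incubated at 37 °C for 24 h. Read-out was the diameter of the inhibition zone in mm.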

Staphylococcus aureus [26] = assay: Antimicrobial activity against methicillin-resistant Staphylococcus aureus strain 2 TB4G at 500 ug/disc after 24 hrs by disc diffusion method; type: functional; conditions: read-out: DIZ; summary of the method: as §3
Escherichia coli [27] = assay: Antimicrobial activity against Escherichia coli at 1000 ug/disc after 24 hrs by disc diffusion method; type: functional; conditions: read-out: DIZ
Listeria monocytogenes [28] = assay: Antimicrobial activity against Listeria monocytogenes at 500 ug/disc after 24 hrs by disc diffusion method; type: functional; conditions: read-out: DIZ
Chymase = molecular target: T1, Chymase (Homo sapiens, UniProt P23946); assay: Inhibition of human chymase
T1 sequence (P23946 whole entry): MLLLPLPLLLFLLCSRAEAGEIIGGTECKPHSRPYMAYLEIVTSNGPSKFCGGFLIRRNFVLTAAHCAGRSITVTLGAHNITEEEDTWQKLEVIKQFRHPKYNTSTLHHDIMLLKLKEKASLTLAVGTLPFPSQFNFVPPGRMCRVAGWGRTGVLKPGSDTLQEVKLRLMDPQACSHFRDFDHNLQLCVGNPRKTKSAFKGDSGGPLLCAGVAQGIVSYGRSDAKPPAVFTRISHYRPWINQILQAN

A549 [29] = assay: Cytotoxicity against human A549 cells after 48 hrs by MTT assay; type: functional, cell-based; conditions: A549, 48 h
Summary of the method: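 A549 cells were kept in DMEM with 2 mM L-glutamine, 10% FBS, penicillin 50 IU/mL and streptomycin at 37 °C under 5% CO2. 1×10^4 cells per well were treated 24 h after seeding with compounds diluted in medium for 48 h. MTT (0.4 mg/mL in PBS) was added for 4 h in the dark, formazan was dissolved in DMSO for 4 h and absorbance read at 540 nm. Viability was expressed as % of untreated cells, and IC50 was derived.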

[30] = system: Staphylococcus epidermidis; assay: Antimicrobial activity against Staphylococcus epidermidis at 500 ug/disc after 24 hrs by disc diffusion method; type: functional; conditions: read-out: DIZ
Listeria monocytogenes [31] = assay: Antimicrobial activity against Listeria monocytogenes at 1000 ug/disc after 24 hrs by disc diffusion method; type: functional; conditions: read-out: DIZ
Staphylococcus aureus [32] = assay: Antimicrobial activity against methicillin-resistant Staphylococcus aureus strain 2 TB4G at 1000 ug/disc after 24 hrs by disc diffusion method; type: functional; conditions: read-out: DIZ; summary of the method: as §3
Klebsiella pneumoniae [33] = assay: Antimicrobial activity against Klebsiella pneumoniae at 1000 ug/disc after 24 hrs by disc diffusion method; type: functional; conditions: read-out: DIZ
Staphylococcus aureus [34] = assay: Antimicrobial activity against Staphylococcus aureus at 1000 ug/disc after 24 hrs by disc diffusion method; type: functional; conditions: read-out: DIZ
A549 [35] = assay: Cytotoxicity against human A549 cells assessed as cell death at 1 ug after 48 hrs by MTT assay; type: functional
Summary of the method: (§4)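 A549 cells were grown in DMEM with 2 mmol L-glutamine, 10% FBS, penicillin (50 IU/mL) and streptomycin, at 37 °C and 5% CO2. 1×10^4 cells/well were plated and treated 24 h later with compound diluted in medium for 48 h. Controls were DMSO-matched and untreated wells. MTT 0.4 mg/mL in PBS was added for 4 h in the dark, then DMSO for 4 h. A540 was read and reported as % live cells relative to untreated.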

A549 [36] = assay: Cytotoxicity against human A549 cells assessed as cell death at 5 ug after 48 hrs by MTT assay; type: functional; summary of the method: as §4
Salmonella typhimurium [37] = assay: Antimicrobial activity against Salmonella Typhimurium at 500 ug/disc after 24 hrs by disc diffusion method; type: functional, Salmonella enterica subsp. enterica serovar Typhimurium; conditions: Salmonella enterica, read-out: DIZ
A549 [38] = assay: Cytotoxicity against human A549 cells assessed as cell death at 10 ug after 48 hrs by MTT assay; type: functional; summary of the method: as §4
Staphylococcus aureus [39] = assay: Antimicrobial activity against methicillin-resistant Staphylococcus aureus strain 4 TB5G at 1000 ug/disc after 24 hrs by disc diffusion method; type: functional; conditions: read-out: DIZ; summary of the method: as §3
Staphylococcus aureus [40] = assay: Antimicrobial activity against methicillin-resistant Staphylococcus aureus strain 1 TB3G at 500 ug/disc after 24 hrs by disc diffusion method; type: functional; conditions: read-out: DIZ; summary of the method: as §3
Staphylococcus aureus [41] = assay: Antimicrobial activity against methicillin-resistant Staphylococcus aureus strain 4 TB5G at 500 ug/disc after 24 hrs by disc diffusion method; type: functional; conditions: read-out: DIZ; summary of the method: as §3
Bacillus subtilis [42] = assay: Antimicrobial activity against Bacillus subtilis at 1000 ug/disc after 24 hrs by disc diffusion method; type: functional; conditions: read-out: DIZ
Klebsiella pneumoniae [43] = assay: Antimicrobial activity against Klebsiella pneumoniae at 500 ug/disc after 24 hrs by disc diffusion method; type: functional; conditions: read-out: DIZ
Staphylococcus aureus [44] = assay: Antimicrobial activity against methicillin-resistant Staphylococcus aureus strain 1 TB3G at 1000 ug/disc after 24 hrs by disc diffusion method; type: functional; conditions: read-out: DIZ; summary of the method: as §3
Escherichia coli [45] = assay: Antimicrobial activity against Escherichia coli at 500 ug/disc after 24 hrs by disc diffusion method; type: functional; conditions: read-out: DIZ
A549 [46] = assay: Cytotoxicity against human A549 cells assessed as cell death at 2 ug after 48 hrs by MTT assay; type: functional; summary of the method: as §4
A549 [47] = assay: Cytotoxicity against human A549 cells assessed as cell death at 25 ug after 48 hrs by MTT assay; type: functional; summary of the method: as §4

NCC[C@H](O)C(=O)N[C@@H]1C[C@H](N)[C@@H](O[C@H]2O[C@H](CN)[C@@H](O)[C@H](O)[C@H]2O)[C@H](O)[C@H]1O[C@H]1O[C@H](CO)[C@@H](O)[C@H](N)[C@H]1O [AMIKACIN]
MIC (Staphylococcus aureus [1]): > 100 µg/mL | MIC (Staphylococcus aureus [2]): > 100 µg/mL | MIC (Staphylococcus aureus [3]): > 100 µg/mL | zone of inhibition at 100 µg/disc (Listeria monocytogenes [4]): 20 mm | MIC [5]: 12 µg/mL (≈ 20.5 µM) | zone of inhibition at 100 µg/disc [6]: 22 mm | diameter of the inhibition zone (DIZ) (Staphylococcus aureus [7]): inactive | MIC (Escherichia coli [8]): 6 µg/mL (≈ 10.2 µM) | zone of inhibition at 100 µg/disc (Salmonella typhimurium [9]): 19 mm | MIC (Klebsiella pneumoniae [10]): 6 µg/mL (≈ 10.2 µM) | zone of inhibition at 100 µg/disc (Staphylococcus aureus [11]): 20 mm | zone of inhibition at 100 µg/disc (Staphylococcus aureus [12]): 19 mm | zone of inhibition at 100 µg/disc (Klebsiella pneumoniae [13]): 21 mm | MIC (Bacillus subtilis [14]): 6 µg/mL (≈ 10.2 µM) | zone of inhibition at 100 µg/disc (Staphylococcus aureus [15]): 17 mm | zone of inhibition at 100 µg/disc (Escherichia coli [16]): 22 mm | MIC (Salmonella typhimurium [17]): 12 µg/mL (≈ 20.5 µM) | zone of inhibition at 100 µg/disc (Bacillus subtilis [18]): 21 mm | MIC (Staphylococcus aureus [19]): 50 µg/mL (≈ 85.4 µM) | MIC (Listeria monocytogenes [20]): 6 µg/mL (≈ 10.2 µM)

CC(C)CC(=O)OC(c1ccccc1)c1cc(O)c(C(=O)O)c(=O)[nH]1 (racemic)
zone of inhibition at 1000 µg/disc [21]: 17 mm | IC50 [22]: 4.5 µg/mL (≈ 13 µM) | MIC (Staphylococcus aureus [1]): > 100 µg/mL | zone of inhibition at 1000 µg/disc (Salmonella typhimurium [23]): 20 mm | zone of inhibition at 500 µg/disc (Bacillus subtilis [24]): 7 mm | MIC (Staphylococcus aureus [2]): > 100 µg/mL | zone of inhibition at 500 µg/disc (Staphylococcus aureus [25]): 7 mm | zone of inhibition at 500 µg/disc (Staphylococcus aureus [26]): 7 mm | zone of inhibition at 1000 µg/disc (Escherichia coli [27]): 15 mm | zone of inhibition at 500 µg/disc (Listeria monocytogenes [28]): 11 mm | IC50 (Chymase): 1220 nM | MIC (Staphylococcus aureus [3]): > 100 µg/mL | IC50 (A549 [29]): 11 µM | zone of inhibition at 500 µg/disc [30]: 8 mm | MIC [5]: > 100 µg/mL | zone of inhibition at 1000 µg/disc (Listeria monocytogenes [31]): 20 mm | zone of inhibition at 1000 µg/disc (Staphylococcus aureus [32]): 12 mm | zone of inhibition at 1000 µg/disc (Klebsiella pneumoniae [33]): 21 mm | zone of inhibition at 1000 µg/disc (Staphylococcus aureus [34]): 15 mm | MIC (Escherichia coli [8]): 50 µg/mL (≈ 145 µM) | MIC (Klebsiella pneumoniae [10]): 50 µg/mL (≈ 145 µM) | Activity (A549 [35]): 7.07% | Activity (A549 [36]): 44% | zone of inhibition at 500 µg/disc (Salmonella typhimurium [37]): 9 mm | Activity (A549 [38]): 71.07% | zone of inhibition at 1000 µg/disc (Staphylococcus aureus [39]): 12 mm | MIC (Bacillus subtilis [14]): 25 µg/mL (≈ 72.4 µM) | zone of inhibition at 500 µg/disc (Staphylococcus aureus [40]): 5 mm | zone of inhibition at 500 µg/disc (Staphylococcus aureus [41]): 6 mm | zone of inhibition at 1000 µg/disc (Bacillus subtilis [42]): 13 mm | zone of inhibition at 500 µg/disc (Klebsiella pneumoniae [43]): 12 mm | MIC (Salmonella typhimurium [17]): > 100 µg/mL | zone of inhibition at 1000 µg/disc (Staphylococcus aureus [44]): 10 mm | zone of inhibition at 500 µg/disc (Escherichia coli [45]): 8 mm | Activity (A549 [46]): 21.53% | Activity (A549 [47]): 81.53% | MIC (Staphylococcus aureus [19]): > 100 µg/mL | MIC (Listeria monocytogenes [20]): 50 µg/mL (≈ 145 µM)

Source: ChEMBL document CHEMBL1770123, “SPF32629A and SPF32629B: enantioselective synthesis, determination of absolute configuration, cytotoxicity and antibacterial evaluation” (Eur J Med Chem, 2011)
